Screens from PubChem.
CHOP inhibitor – CHOP inhibition in unfolded protein response | inhibition, % at 10 µM | CHO-K1 CHOP-promoter luciferase, tunicamycin-induced, 15-18 h | actives 3.8% (n = 220,000) | AID 2732;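 active means compounds that reduced the stress-induced luciferase reporter signal by more than about 70% of percent inhibition, limit read from the data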
UPR XBP1 act – adaptive UPR (XBP1) activation | CHO-XBP1 luciferase reporter, IRE1-XBP1 UPR activation, luminescence; percent of tunicamycin response, DMSO as zero | activation, % at 20 µM | actives 0.33% (n = 330,000) | AID 463104;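 active means versus positive control, 20 µM dose yields 30% or more activation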
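Test system: CHO-XBP1 luciferase reporter cells | Buffer or medium: Serum-containing F12 medium, 10% FBS | Schedule: 6 h compound exposure at 37 °C, 5% CO2 | Detection: Steady-Glo luciferase glow luminescence, 10 min after reagent addition | Read-out basis: Activation, % of tunicamycin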
V-ATPase pH – regulators of yeast V-ATPase proton transport; actives 0.37% (n = 350,000); response, % at 10 µM; S. cerevisiae, pHLuorin cytosolic pH fluorescence; AID 504577; in the data active means response mostly above about 7.3%, no sharp cut-off; inactive means mostly below about 5.4%; further: actives read high
CHOP UPR activ – activators of apoptotic arm of unfolded protein response (CHOP); CHO-CHOP luciferase reporter, UPR activation, luminescence; percent of tunicamycin response over DMSO baseline; activation, % at 10 µM; actives 0.34% (n = 330,000);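 active means at 10 µM dose, activation of 40% or more, normalized to positive control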
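Material: CHO-CHOP cells, stable luciferase reporter of PERK-eIF2a-CHOP signalling; quantity: 500 reporter cells seeded per well; buffer or medium: F12 medium containing 10% fetal bovine serum; compound: one dose, 10 µM in 0.5% DMSO; incubation: 6 h compound treatment, 37 °C; measured by: Steady-Glo luciferase luminescence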
TbMetRS inhib – blocks T. brucei methionyl-tRNA synthetase activity; purified T. brucei MetRS, ATP depletion, Kinase-Glo luminescence; inhibition, % at 11.9 µM; actives 0.4% (n = 360,000); AID 624268;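 active means inhibition above a per-plate cutoff of the control wells' mean inhibition plus 3 SD, cut at about 5.5% in these data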
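Dosing: 11.9 µM compound single dose, 0.9% DMSO; Assay system: purified T. brucei MetRS enzyme; Measured by: Kinase-Glo luciferase luminescence reporting remaining unconsumed ATP; Schedule: 15 min plus 2 h at 25 °C.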
A number is an active result; 0 = inactive; - = not tested or not shown. This excerpt belongs to a sample that is enriched for hits.

SMILES	CHOP inhibitor	UPR XBP1 act	V-ATPase pH	CHOP UPR activ	TbMetRS inhib
COc1ccccc1C(=O)Nc1nnc(-c2ccc3c(c2)CCCC3)o1	80	0	0	0	0
Cc1cccc(-n2nc3c([n+]2[O-])CCc2nonc2-3)c1C	0	0	0	0	0
OC(CNCc1ccccc1F)(c1ccc(F)cc1)c1ccc(F)cc1	75	0	0	0	0
CCc1ccc2c(c1)C(c1ccc(N3CCOCC3)cc1)=NNC(c1ccncc1)=N2	0	0	0	0	0
O=C(Nc1ccc(Cl)cc1)c1cc2c(cc1O)[nH]c1ccccc12	77	0	0	0	0
COc1cc2c(cc1NC(=O)CN(C)Cc1nc3ccccc3c(=O)[nH]1)oc1ccccc12	74	0	0	0	0
COCCn1c(N)c(N(Cc2ccccc2)C(=O)c2ccc(-c3ccc(Cl)cc3)o2)c(=O)[nH]c1=O	-	0	0	0	0
Cc1csc(SCC(=O)NC(C)c2ccccc2)n1 (stereo not drawn)	0	0	0	0	0
O=C(O)c1ccc(-n2ccnc2)c([N+](=O)[O-])c1	0	0	0	0	0
COC(=O)[C@@]12C[C@@H](CC(=O)NCc3ccc(OC)c(OC)c3)C(=O)N(Cc3ccc4c(c3)OCO4)C1=CCC(C)(C)C2	-	-	-	-	0
NC(=O)CC(NC(=O)Cc1ccc(Br)cc1)c1ccc(N2CCC(Br)CC2)c([N+](=O)[O-])c1 (stereo not drawn)	87	0	0	0	0
COc1ccc(-c2cc3nc(C)n(N)c(=O)c3s2)cc1	101.7	0	0	0	0
C/C(=N\NC(=O)c1c(Br)c(C)nn1C)c1ccc(NC(=O)c2ccoc2C)cc1	0	0	0	0	0
Cc1ccc(-n2c(SCC(=O)c3c(N)n(C)c(=O)n(C)c3=O)nc3sc4c(c3c2=O)CCCC4)c(C)c1	73	0	0	0	0
O=C(Nc1nnc(Cc2ccc([N+](=O)[O-])cc2)s1)Nc1ccccc1F	74	0	0	0	0
O=c1[nH]c2ccccc2n1CCCSc1cnc2ccccc2n1	77.8	0	0	0	0
O=C(NC(=S)Nc1ccc(-c2ccccc2)cc1)c1ccccc1	-	-	0	-	0
CC(=O)Nc1c(NC(C)C)c2ccccc2oc1=O	0	0	0	0	0
C[C@@H]1CN([C@@H](C)CO)C(=O)c2cc(C#CC3CCCCC3)cnc2O[C@@H]1CN(C)S(=O)(=O)c1ccc(F)cc1	-	-	0	-	0
CCc1ccc(N2CC(C(=O)N/N=C/c3cccc([N+](=O)[O-])c3)CC2=O)cc1 (stereo not drawn)	82.5	0	0	0	0
Cc1ccc(-c2csc(N3CCC(C(N)=O)CC3)n2)cc1	-	0	0	0	0
COc1ccc(C(=O)Nc2nc(C)c3cc4c(cc3n2)OCO4)cc1	72	0	0	0	0
C=CCn1cc(/C=N/Nc2nc3ccccc3[nH]2)c2ccccc21	0	0	0	0	5.6
COC(=O)Cc1ccc(NC(=S)Nc2ccccn2)cc1	73.2	0	0	0	0
Cc1nc2cc(-c3ccccc3)sc2c(=O)n1N	73.7	0	0	0	0
SMILES	CHOP inhibitor	UPR XBP1 act	V-ATPase pH	CHOP UPR activ	TbMetRS inhib
Cc1ccc(S(=O)(=O)Nc2ccc3c4c(cccc24)CC3)c(C)c1	-	0	0	0	0
Nc1n[nH]c(N)c1N=Nc1ccccc1F	-	0	0	0	0
CN1CCC2(CC1)N=C(c1ccc(F)cc1)C(=S)N2C(=O)c1ccc(C(C)(C)C)cc1	80.9	0	0	0	0
N#CC(C#N)=C1C=CC=CN1/C(=C\c1ccco1)C(=O)c1ccccc1	110	-	0	-	0
Cc1ccc(N=C2NC(=O)C(CC(=O)O)S2)cc1 (stereo not drawn)	0	0	21.6	0	0
c1ccc2c(c1)CCN(c1nc(CN3CCOCC3)nc3sc4c(c13)CCCC4)C2	85	0	0	0	0
O=C(Nc1nc(-c2ccccc2)cs1)c1ccc(N2CCOCC2)c([N+](=O)[O-])c1	79	0	0	0	0
Cc1cc(C)cc(NCc2cc(=O)oc3cc(-c4ccccc4)c(O)cc23)c1	103.1	0	0	0	0
CC=CCn1c(SCc2ccccc2)nc2c1c(=O)[nH]c(=O)n2C	-	-	-	-	0
COc1ccc(OCC(O)Cn2c(=N)n(Cc3ccccc3)c3ccccc32)cc1 (stereo not drawn)	0	0	0	0	0
Cc1cc(C)nc(NS(=O)(=O)c2ccc(N/C=C/C(=O)c3ccc(Cl)cc3)cc2)n1	92	0	0	0	0
Cc1ccc(CNC(=O)CCCCCNC(=O)N2CCn3c2nc2ccccc23)cc1	-	0	0	0	0
Cc1ccc(C)c(NC(=O)Cn2nc(-c3ccccc3)nc2-c2ccccc2)c1	86.8	0	0	0	0
COc1cc(/C=N/NC(=Nc2ccc(C)cc2)c2nc3ccccc3s2)ccc1O	74	0	0	0	0
CCc1ccc(C2=NN(c3ccc(S(N)(=O)=O)cc3)C(c3ccc(F)cc3)C2)cc1 (stereo not drawn)	89.8	0	0	0	0
COc1ccc2oc(C(=O)OCC(=O)NCc3ccc(OC)c(OC)c3)c(C)c2c1	-	0	0	0	0
C=CCn1c(CCCNC(=O)CCC)nc2ccccc21	0	0	0	0	0
CCCCCCCCn1ccc(=N)cc1	0	0	0	0	0
CCOC(=O)[C@]12CCCC=C1N(Cc1ccc3c(c1)OCO3)C(=O)[C@H](CC(=O)N1CCCCC1)C2	-	-	-	-	0
Cc1ccsc1C(=O)N1CCC1(C)C(=O)NS(=O)(=O)c1ccccc1C(F)(F)F (stereo not drawn)	-	-	-	-	0
COc1ccccc1N1CCN(c2ncc(C(=O)N3CCN(c4cccc(Cl)c4)CC3)c3ccccc23)CC1	86	0	0	0	0
CC(C)N1CC2(CC(c3ccc(Cl)cc3Cl)=NO2)CN1C(=O)c1ccc(C(C)(C)C)cc1 (stereo not drawn)	-	-	0	-	0
N=c1n(Cc2ccc(Cl)cc2)c2ccccc2n1CC(O)COc1ccccc1 (stereo not drawn)	83	0	0	0	0
Cc1ccc(OCCSCc2nnc(NC(=O)Nc3cccc(Cl)c3)s2)cc1	83	0	0	0	0
C1=C(c2ccccc2)N2CCN=C2S1	86	0	0	0	0
CC(=O)O[C@H]1C(=O)[C@]2(C)[C@H]([C@H](OC(=O)c3ccccc3)[C@]3(O)C[C@H](OC(=O)[C@H](O)[C@@H](NC(=O)c4ccccc4)c4ccccc4)C(C)=C1C3(C)C)[C@]1(OC(C)=O)CO[C@@H]1C[C@@H]2O	-	0	0	0	0
CCO[C@H]1OC(C(=O)NCc2nc3ccccc3[nH]2)=C[C@@H](c2ccccc2)[C@@H]1CCCO	0	0	0	0	0
O=C(CSc1nc2ccccc2o1)NCc1ccc2c(c1)OCO2	79.3	0	0	0	0
CC(C1CC1)N(Cc1ccccc1)C(=S)Nc1ccccc1 (stereo not drawn)	0	0	0	0	0
